Screening data: PubChem, several laboratories
A selection: hits, their analogues and other compounds. The true share with any hit is near 9.6%.
PMI act hi M6P = human PMI activators, high substrate, primary screen, biochemical, fluorescence intensity, near-saturating mannose 6-phosphate | Mannose-6-phosphate isomerase (Homo sapiens), P34949 | coupled PMI enzyme assay, resazurin fluorescence, 20 min; hits give high values; 1 = untreated enzyme, 0 = substrate-free blank | activation factor at 20 µM | 190,000 tested, 0.34% active;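 active = activation factor of 2 or more at 20 µM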
Target sequence (P34949 whole entry, looked up): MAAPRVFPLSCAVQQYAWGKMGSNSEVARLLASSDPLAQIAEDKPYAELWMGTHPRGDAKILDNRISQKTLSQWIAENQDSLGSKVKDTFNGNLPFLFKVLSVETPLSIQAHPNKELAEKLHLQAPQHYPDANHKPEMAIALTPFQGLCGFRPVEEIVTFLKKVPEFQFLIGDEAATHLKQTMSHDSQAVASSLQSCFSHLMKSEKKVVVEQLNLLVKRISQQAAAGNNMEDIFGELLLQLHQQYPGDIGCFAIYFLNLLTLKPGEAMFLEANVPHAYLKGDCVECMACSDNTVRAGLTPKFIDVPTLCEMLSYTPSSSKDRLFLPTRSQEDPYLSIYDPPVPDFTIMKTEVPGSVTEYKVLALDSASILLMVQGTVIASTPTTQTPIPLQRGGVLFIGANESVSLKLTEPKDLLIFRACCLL
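Material: human phosphomannose isomerase with PGI, G6PDH, diaphorase coupling enzymes; amount: PMI at 15 ng/mL final; also added: Mannose-6-phosphate 1.0 mM (near-saturating) plus 0.22 mM NADP+; incubation: enzyme reaction with compound 20 min at room temperature; signal: resorufin fluorescence (Ex 544/Em 590 nm) from resazurin via diaphorase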
L major viab = Leishmania major promastigote growth inhibition, primary screen | Leishmania major promastigotes, resazurin fluorescence viability | inhibition, % at 10 µM | 200,000 tested, 9% active | AID 1063, 2008; in the data active = inhibition above about 50%;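 note: promastigotes grown with compound for 44 hours at 28 °C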
PMI activator = activators of human PMI, primary screen, biochemical, fluorescence intensity, near-Km mannose 6-phosphate; Mannose-6-phosphate isomerase (Homo sapiens), P34949; purified human PMI, coupled resazurin fluorescence, 20 min; hits give high values; 1 = vehicle control, 0 substrate-free wells; activation factor at 20 µM; 190,000 tested, 0.005% active;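 active = activation factor of 2 or more at 20 µM, relative to plate controls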
HCT116 PTEN-null = growth suppression of PTEN-null HCT116, primary screen, cell-based, CellTiter-Glo. HCT116 PTEN-null viability, 60 h; hits give low values. viability, % at 10 µM. 140,000 tested, 1.2% active;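 active = viability at or below a set limit, 4 SD under the median of all tested compounds, cut at about 3.7% in these data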;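 note: PTEN knockout HCT116 line with beta catenin targeted HCT116 as companion control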
bCat KO growth = primary screen for growth suppressors in beta-catenin knockout HCT116 cells (colon tumor, human); HCT116 beta-catenin knockout viability, CellTiter-Glo, 60 h; hits give low values; viability, % at 10 µM; AID 818, 2007; 140,000 tested, 1.5% active;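 active = viability at or under a set limit, the compound median less 4 SD, cut at about 6% in these data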
Lmaj promast 1uM = Leishmania major promastigote growth inhibition, confirmation, 1 µM repeat of primary hits; shares compounds with L major viab; 1,100 tested, 13% active; L. major promastigote growth, resazurin fluorescence, 48 h; AID 1258, 2008; inhibition, % at 1 µM;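 active = inhibition above about 50% in both repeat tests, limit read from the data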
Hits are given with their value; - = inactive; . = no result given.

SMILES | PMI act hi M6P | L major viab | PMI activator | HCT116 PTEN-null | bCat KO growth | Lmaj promast 1uM
Cc1ccc(-c2nn(Cc3ccccc3)cc2C=O)cc1 | - | - | - | - | - | .
COc1ccccc1C1=NCc2nnc(C)n2-c2ccc(Cl)cc21 | - | 61 | - | - | - | -
CCCCc1ncc(CN2CCCC(C(=O)c3ccc(SC)cc3)C2)[nH]1 (stereo unspecified) | - | - | - | . | . | .
CCN(CC)CCN=Cc1c(O)n(CCc2ccccc2)c(=O)[nH]c1=O | - | - | - | - | - | .
O=P(Nc1cccnc1)(Oc1ccccc1)Oc1ccccc1 | - | 93 | - | - | - | -
C[C@@]1(CO)[C@H](O)CC[C@@]2(C)[C@H]1CC[C@H]1C[C@@H]3C[C@@]12CC[C@]3(O)CO | - | 100 | - | - | - | 95
Cn1cc2c([N+](=O)[O-])cc([N+](=O)[O-])cc2n1 | - | 100 | - | . | . | -
O=C1N(c2ccc(Cl)cc2)C(c2cccnc2)N2CCCN12 (stereo unspecified) | - | 69 | - | . | . | -
C1=C(c2c[nH]c3ccccc23)CCNC1 | - | 100 | - | - | - | -
CC(C)(O)[C@H]1O[C@H]2CC[C@@]3(C)[C@@](O)(CC[C@H]4Cc5c([nH]c6ccccc56)[C@@]43C)C2=CC1=O | - | 94 | - | . | . | -
Cc1cc(C)n2nc(C)[n+](C)c2n1 | - | - | - | . | - | .
COc1ccc(C2=NCc3nnc(C)n3-c3ccc(Cl)cc32)cc1Cl | - | - | - | - | - | .
CC(=O)NN1C(=O)c2ccccc2NC1c1cccnc1 (stereo unspecified) | - | - | - | . | . | .
O=[N+]([O-])c1ccc(N2CCCCCC2)c2ncccc12 | - | - | - | . | . | .
Nc1ncc(P(=S)(N2CCOCC2)N2CCOCC2)s1 | - | - | - | - | - | .
Cc1ccc(-c2cc(-c3ccc(C)cc3)[n+](C)o2)cc1 | - | 100 | - | - | - | 99
Cc1ccc(-c2nn(Cc3ccccc3)cc2C=O)cc1C | - | 54 | - | - | - | -
C[C@H]1C[C@@H](C)C(=O)[C@@H]([C@H](O)CC2CC(=O)NC(=O)C2)C1 | - | 100 | - | . | . | 100
CCn1c(=O)n(CC)c2cc([N+](=O)[O-])c(N3CCNCC3)cc21 | - | - | - | . | . | .
CN[C@H]1C[C@H]2O[C@@](C)([C@H]1OC)n1c3ccccc3c3c4c(c5c6ccccc6n2c5c31)C(=O)NC4 | - | 100 | - | 1.2 | 2.1 | 101
CCC(=NCC1CCCO1)c1c(O)n(-c2ccc(Cl)cc2)c(=O)[nH]c1=O (stereo unspecified) | - | - | - | - | - | .
